Experimental data: ChEMBL document CHEMBL4699431, “Design and synthesis of substituted (1-(benzyl)-1H-1,2,3-triazol-4-yl)(piperazin-1-yl)methanone conjugates: study on their apoptosis inducing ability and tubulin polymerization inhibition” (RSC Med Chem, 2020)

Key:
Assay type in all cases: functional, cell-based
[1] = tested on: HeLa; assay: Cytotoxicity against human HeLa cells assessed as reduction in cell viability incubated for 48 hrs by MTT assay
Outline: (§1)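 Cells plated at 3000-4500 per well and treated after 24 h. DMSO stocks (20 mM) were diluted in medium to final DMSO <0.1%, twofold series […], 48 h. MTT (0.5 mg/mL) was added for 4 h, formazan dissolved in DMSO, absorbance read at 570 nm.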

[2] = tested on: BT-474; assay: Cytotoxicity against human BT-474 cells assessed as reduction in cell viability incubated for 48 hrs by MTT assay; settings: BT-474, 48 h; outline: as §1
[3] = tested on: HaCaT; assay: Cytotoxicity against human HaCaT cells assessed as reduction in cell viability incubated for 48 hrs by MTT assay; outline: as §1
[4] = tested on: NCI-H460; assay: Cytotoxicity against human NCI-H460 cells assessed as reduction in cell viability incubated for 48 hrs by MTT assay; settings: NCI-H460, 48 h; outline: as §1
[5] = tested on: MCF7; assay: Cytotoxicity against human MCF-7 cells assessed as reduction in cell viability incubated for 48 hrs by MTT assay; settings: MCF7, 48 h; outline: as §1

| Compound | IC50 [1] | IC50 [2] | IC50 [3] | IC50 [4] | IC50 [5] |
| --- | --- | --- | --- | --- | --- |
| CC(C)(C)c1ccc(S(=O)(=O)N2CCN(C(=O)c3cn(Cc4ccc(I)cc4)nn3)CC2)cc1 | 3.58 µM | 1.21 µM | 2.06 µM | 1.42 µM | 3.06 µM |
| COc1ccc(S(=O)(=O)N2CCN(C(=O)c3cn(Cc4ccccc4)nn3)CC2)cc1 | > 30 µM | > 30 µM | > 30 µM | > 30 µM | > 30 µM |
| COc1cccc(Cn2cc(C(=O)N3CCN(S(=O)(=O)c4ccc(Br)cc4)CC3)nn2)c1 | > 30 µM | > 30 µM | > 30 µM | > 30 µM | > 30 µM |
| O=C(c1cn(Cc2ccc(F)cc2)nn1)N1CCN(S(=O)(=O)c2ccc(Cl)cc2)CC1 | > 30 µM | > 30 µM | > 30 µM | > 30 µM | > 30 µM |
| O=C(c1cn(Cc2ccc(F)cc2)nn1)N1CCN(S(=O)(=O)c2ccc(Br)cc2)CC1 | > 30 µM | > 30 µM | > 30 µM | > 30 µM | > 30 µM |
| COc1cccc(Cn2cc(C(=O)N3CCN(S(=O)(=O)c4ccc(C(C)(C)C)cc4)CC3)nn2)c1 | > 30 µM | > 30 µM | > 30 µM | > 30 µM | > 30 µM |
| Cc1ccc(S(=O)(=O)N2CCN(C(=O)c3cn(Cc4cccc(Oc5ccccc5)c4)nn3)CC2)cc1 | > 30 µM | > 30 µM | > 30 µM | > 30 µM | > 30 µM |
| COc1cccc(Cn2cc(C(=O)N3CCN(S(=O)(=O)c4ccc(Cl)cc4)CC3)nn2)c1 | > 30 µM | > 30 µM | > 30 µM | > 30 µM | > 30 µM |
| O=C(c1cn(Cc2ccccc2)nn1)N1CCN(S(=O)(=O)c2ccc(Br)cc2)CC1 | > 30 µM | > 30 µM | > 30 µM | > 30 µM | > 30 µM |
| COc1cccc(Cn2cc(C(=O)N3CCN(S(=O)(=O)c4ccccc4)CC3)nn2)c1 | > 30 µM | > 30 µM | > 30 µM | > 30 µM | > 30 µM |
| O=C(c1cn(Cc2ccccc2)nn1)N1CCN(S(=O)(=O)c2ccc(Cl)cc2)CC1 | > 30 µM | > 30 µM | > 30 µM | > 30 µM | > 30 µM |
| O=C(c1cn(Cc2ccc(I)cc2)nn1)N1CCN(S(=O)(=O)c2ccccc2)CC1 | > 30 µM | > 30 µM | > 30 µM | > 30 µM | > 30 µM |
| COc1ccc(S(=O)(=O)N2CCN(C(=O)c3cn(Cc4ccc(I)cc4)nn3)CC2)cc1 | > 30 µM | > 30 µM | > 30 µM | > 30 µM | > 30 µM |
| O=C(c1cn(Cc2ccc(I)cc2)nn1)N1CCN(S(=O)(=O)c2ccc(Br)cc2)CC1 | 6.52 µM | 2.33 µM | 2.48 µM | 3.55 µM | 2.73 µM |
| COc1ccc(S(=O)(=O)N2CCN(C(=O)c3cn(Cc4ccc(F)cc4)nn3)CC2)cc1 | > 30 µM | > 30 µM | > 30 µM | > 30 µM | > 30 µM |
| O=C(c1cn(Cc2cccc(Oc3ccccc3)c2)nn1)N1CCN(S(=O)(=O)c2ccc(Cl)cc2)CC1 | 8.61 µM | 1.96 µM | 2.96 µM | 5.68 µM | 4.41 µM |
| O=C(c1cn(Cc2ccc(F)cc2)nn1)N1CCN(S(=O)(=O)c2ccccc2)CC1 | > 30 µM | > 30 µM | > 30 µM | > 30 µM | > 30 µM |
| O=C(c1cn(Cc2ccccc2)nn1)N1CCN(S(=O)(=O)c2ccccc2)CC1 | > 30 µM | > 30 µM | > 30 µM | > 30 µM | > 30 µM |
| CC(C)(C)c1ccc(S(=O)(=O)N2CCN(C(=O)c3cn(Cc4cccc(Oc5ccccc5)c4)nn3)CC2)cc1 | 3.7 µM | 3.89 µM | 4.34 µM | 5.05 µM | 3.28 µM |
| O=C(c1cn(Cc2ccc(I)cc2)nn1)N1CCN(S(=O)(=O)c2ccc(Cl)cc2)CC1 | 5.74 µM | 4.96 µM | 2.22 µM | 2.25 µM | 1.34 µM |
| COc1ccc(S(=O)(=O)N2CCN(C(=O)c3cn(Cc4cccc(OC)c4)nn3)CC2)cc1 | > 30 µM | > 30 µM | > 30 µM | > 30 µM | > 30 µM |
| COc1ccc(S(=O)(=O)N2CCN(C(=O)c3cn(Cc4cccc(Oc5ccccc5)c4)nn3)CC2)cc1 | 3.72 µM | 5.13 µM | 2.59 µM | 8.2 µM | 2.2 µM |
| COC(=O)Nc1nc2cc(C(=O)c3cccs3)ccc2[nH]1 [NOCODAZOLE] |  | 0.87 µM | 1.19 µM | 2.29 µM | 1.76 µM |
| CC(C)(C)c1ccc(S(=O)(=O)N2CCN(C(=O)c3cn(Cc4ccccc4)nn3)CC2)cc1 | > 30 µM | > 30 µM | > 30 µM | > 30 µM | > 30 µM |
| CC(C)(C)c1ccc(S(=O)(=O)N2CCN(C(=O)c3cn(Cc4ccc(F)cc4)nn3)CC2)cc1 | > 30 µM | > 30 µM | > 30 µM | > 30 µM | > 30 µM |
| Cc1ccc(S(=O)(=O)N2CCN(C(=O)c3cn(Cc4ccc(I)cc4)nn3)CC2)cc1 | > 30 µM | > 30 µM | > 30 µM | > 30 µM | > 30 µM |
| O=C(c1cn(Cc2cccc(Oc3ccccc3)c2)nn1)N1CCN(S(=O)(=O)c2ccccc2)CC1 | > 30 µM | > 30 µM | > 30 µM | > 30 µM | > 30 µM |
| Cc1ccc(S(=O)(=O)N2CCN(C(=O)c3cn(Cc4ccc(F)cc4)nn3)CC2)cc1 | > 30 µM | > 30 µM | > 30 µM | > 30 µM | > 30 µM |
| Cc1ccc(S(=O)(=O)N2CCN(C(=O)c3cn(Cc4ccccc4)nn3)CC2)cc1 | > 30 µM | > 30 µM | > 30 µM | > 30 µM | > 30 µM |
